Experiments:
[1] = Drug level in Sprague-Dawley rat cerebrospinal fluid at 1 mg/kg, ip after 1 hr; type: ADME, organism-based; details: read-out: Drug uptake
Outline: (§1)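 Male Sprague–Dawley rats received single ip doses of 1, 3 or 10 mg/kg. Cerebrospinal fluid and plasma levels were determined at 0.5, 1 and 4 h. Mean csf concentration (nM ± SEM) is reported.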

CYP3A4 = CYP3A4 (Homo sapiens, UniProt P08684); assay: Inhibition of human CYP3A4 at 10 uM; type: ADME
Outline: (§2)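 Inhibition of human CYP isoforms was measured with the compound tested at 10 µM.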

[2] = molecular target: Metabotropic glutamate receptor 2 (Homo sapiens, UniProt Q14416, L300Q); assay: Agonist activity at human recombinant mGlu2 receptor L300Q mutant expressed in AV12 cells assessed as stimulation of Ca2+ mobilization after 1 hr by FLIPR assay; type: functional, cell-based
[3] = Half life in Sprague-Dawley rat at 10 mg/kg, ip; type: ADME, organism-based; details: in vivo
Outline: (§3)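 Fasted male Sprague–Dawley rats (~250 g) received a single dose of compound dissolved in water and adjusted to pH 7–7.5 with NaOH, given iv, by oral gavage or ip. Serial blood samples (11–12 per rat) were drawn from a jugular vein catheter into EDTA and kept frozen. Plasma was mixed with methanol:water (1:1) containing an analogue internal standard for analysis. Mean plasma parameters are reported.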

[4] = Drug level in Sprague-Dawley rat cerebrospinal fluid at 10 mg/kg, ip after 1 hr; type: ADME, organism-based; details: read-out: Drug uptake; outline: as §1
[5] = AUC (0 to 24 hrs) in Sprague-Dawley rat at 1 mg/kg, ip; type: ADME, organism-based; design: dose 1 mg/kg, time < 24 hr, route intraperitoneal; details: in vivo; outline: as §3
[6] = Volume of distribution at steady state in Sprague-Dawley rat at 1 mg/kg, iv; type: ADME, organism-based; details: in vivo, read-out: Vdss
Outline: (§4)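 Compound dissolved in water, pH adjusted to 7–7.5 with NaOH; single dose to fasted male Sprague–Dawley rats (~250 g) by oral gavage, intravenous or intraperitoneal route. Serial blood (11–12 samples per rat) from jugular vein catheter into EDTA tubes, centrifuged, frozen; 25 µL plasma mixed with methanol:water (1:1) containing analogue internal standard.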

[7] = molecular target: Metabotropic glutamate receptor 1 (Homo sapiens, UniProt Q13255); assay: Antagonist activity at human recombinant mGlu1 receptor expressed in AV12 cells assessed as inhibition of glutamate-stimulated Ca2+ mobilization after 1 hr by FLIPR assay; type: functional, cell-based
Chain of Metabotropic glutamate receptor 1 (Q13255 whole entry): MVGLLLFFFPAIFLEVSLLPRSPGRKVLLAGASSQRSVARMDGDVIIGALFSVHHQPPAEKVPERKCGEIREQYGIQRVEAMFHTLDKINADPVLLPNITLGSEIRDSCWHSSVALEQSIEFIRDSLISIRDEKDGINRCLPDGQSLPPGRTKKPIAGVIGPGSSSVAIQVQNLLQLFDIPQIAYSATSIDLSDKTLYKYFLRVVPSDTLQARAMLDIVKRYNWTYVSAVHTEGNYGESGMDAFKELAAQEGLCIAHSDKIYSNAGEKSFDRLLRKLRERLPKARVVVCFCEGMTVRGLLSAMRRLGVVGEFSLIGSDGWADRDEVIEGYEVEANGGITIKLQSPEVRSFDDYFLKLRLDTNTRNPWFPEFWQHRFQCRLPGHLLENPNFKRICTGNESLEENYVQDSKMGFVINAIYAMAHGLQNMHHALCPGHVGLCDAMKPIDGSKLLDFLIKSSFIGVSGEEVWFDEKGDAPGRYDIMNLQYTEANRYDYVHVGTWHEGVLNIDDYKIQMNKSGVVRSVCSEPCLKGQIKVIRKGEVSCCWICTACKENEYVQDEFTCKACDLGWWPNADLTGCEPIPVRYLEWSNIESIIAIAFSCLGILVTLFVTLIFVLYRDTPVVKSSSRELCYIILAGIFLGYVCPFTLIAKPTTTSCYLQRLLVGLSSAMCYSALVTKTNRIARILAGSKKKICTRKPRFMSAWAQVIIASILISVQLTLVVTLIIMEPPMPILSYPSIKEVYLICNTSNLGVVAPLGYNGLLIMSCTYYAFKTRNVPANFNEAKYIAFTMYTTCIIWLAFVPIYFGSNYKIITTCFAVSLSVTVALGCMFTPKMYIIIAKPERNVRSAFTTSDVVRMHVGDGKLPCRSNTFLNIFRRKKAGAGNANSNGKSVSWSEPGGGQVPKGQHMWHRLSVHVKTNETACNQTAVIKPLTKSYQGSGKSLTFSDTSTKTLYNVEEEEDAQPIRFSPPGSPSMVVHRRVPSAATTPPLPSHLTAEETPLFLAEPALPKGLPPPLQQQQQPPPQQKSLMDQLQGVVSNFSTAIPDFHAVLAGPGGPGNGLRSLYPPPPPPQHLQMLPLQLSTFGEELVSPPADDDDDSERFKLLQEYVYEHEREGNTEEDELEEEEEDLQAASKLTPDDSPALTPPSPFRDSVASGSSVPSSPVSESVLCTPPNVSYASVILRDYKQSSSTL

[8] = Plasma concentration in Sprague-Dawley rat at 3 mg/kg, ip after 4 hrs; type: ADME, organism-based
Outline: (§5)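 Separate experiment: single ip doses of 1, 3 and 10 mg/kg to rats, compound in water adjusted to pH 7–7.5 with NaOH; plasma (with csf) sampled at 0.5, 1 and 4 h; mean plasma concentrations ± SEM reported.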

[9] = Drug level in Sprague-Dawley rat cerebrospinal fluid at 3 mg/kg, ip after 0.5 hrs; type: ADME, organism-based; details: read-out: Drug uptake; outline: as §1
[10] = molecular target: Metabotropic glutamate receptor 3 (Homo sapiens, UniProt Q14832, D279E); assay: Agonist activity at human recombinant mGlu3 receptor D279E mutant expressed in AV12 cells assessed as stimulation of Ca2+ mobilization after 1 hr by FLIPR assay; type: functional, cell-based
Chain of Metabotropic glutamate receptor 3 (Homo sapiens, UniProt Q14832, D279E) (Q14832 23-879 D279E limits assumed): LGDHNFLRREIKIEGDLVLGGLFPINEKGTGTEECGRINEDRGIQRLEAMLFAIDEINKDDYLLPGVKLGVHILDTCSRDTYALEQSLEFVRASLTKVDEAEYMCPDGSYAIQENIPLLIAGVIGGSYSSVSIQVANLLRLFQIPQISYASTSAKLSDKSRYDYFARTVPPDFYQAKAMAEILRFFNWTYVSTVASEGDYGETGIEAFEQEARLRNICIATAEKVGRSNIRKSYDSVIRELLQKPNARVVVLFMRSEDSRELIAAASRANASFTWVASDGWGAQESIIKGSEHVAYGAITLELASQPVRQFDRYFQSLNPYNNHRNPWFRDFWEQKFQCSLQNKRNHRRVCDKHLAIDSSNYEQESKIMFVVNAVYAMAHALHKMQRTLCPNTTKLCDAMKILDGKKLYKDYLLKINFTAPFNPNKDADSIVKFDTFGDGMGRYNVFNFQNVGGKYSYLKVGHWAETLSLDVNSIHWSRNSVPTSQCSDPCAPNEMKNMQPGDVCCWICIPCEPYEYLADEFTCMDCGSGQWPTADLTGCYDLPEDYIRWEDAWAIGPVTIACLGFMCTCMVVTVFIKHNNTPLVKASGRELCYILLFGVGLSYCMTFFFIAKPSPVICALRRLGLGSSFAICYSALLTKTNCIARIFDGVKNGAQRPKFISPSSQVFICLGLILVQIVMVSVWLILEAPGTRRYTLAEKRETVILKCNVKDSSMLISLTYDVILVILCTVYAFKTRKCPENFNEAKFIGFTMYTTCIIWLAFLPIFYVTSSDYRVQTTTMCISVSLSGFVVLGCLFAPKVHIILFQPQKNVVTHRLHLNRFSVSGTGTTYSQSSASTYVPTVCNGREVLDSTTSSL

[11] = molecular target: T1, Metabotropic glutamate receptor 2 (Homo sapiens, UniProt Q14416); assay: Agonist activity at human recombinant mGlu2 receptor expressed in AV12 cells assessed as inhibition of forskolin-stimulated cAMP production after 20 min by fluorescence assay
T1 sequence (Q14416 whole entry): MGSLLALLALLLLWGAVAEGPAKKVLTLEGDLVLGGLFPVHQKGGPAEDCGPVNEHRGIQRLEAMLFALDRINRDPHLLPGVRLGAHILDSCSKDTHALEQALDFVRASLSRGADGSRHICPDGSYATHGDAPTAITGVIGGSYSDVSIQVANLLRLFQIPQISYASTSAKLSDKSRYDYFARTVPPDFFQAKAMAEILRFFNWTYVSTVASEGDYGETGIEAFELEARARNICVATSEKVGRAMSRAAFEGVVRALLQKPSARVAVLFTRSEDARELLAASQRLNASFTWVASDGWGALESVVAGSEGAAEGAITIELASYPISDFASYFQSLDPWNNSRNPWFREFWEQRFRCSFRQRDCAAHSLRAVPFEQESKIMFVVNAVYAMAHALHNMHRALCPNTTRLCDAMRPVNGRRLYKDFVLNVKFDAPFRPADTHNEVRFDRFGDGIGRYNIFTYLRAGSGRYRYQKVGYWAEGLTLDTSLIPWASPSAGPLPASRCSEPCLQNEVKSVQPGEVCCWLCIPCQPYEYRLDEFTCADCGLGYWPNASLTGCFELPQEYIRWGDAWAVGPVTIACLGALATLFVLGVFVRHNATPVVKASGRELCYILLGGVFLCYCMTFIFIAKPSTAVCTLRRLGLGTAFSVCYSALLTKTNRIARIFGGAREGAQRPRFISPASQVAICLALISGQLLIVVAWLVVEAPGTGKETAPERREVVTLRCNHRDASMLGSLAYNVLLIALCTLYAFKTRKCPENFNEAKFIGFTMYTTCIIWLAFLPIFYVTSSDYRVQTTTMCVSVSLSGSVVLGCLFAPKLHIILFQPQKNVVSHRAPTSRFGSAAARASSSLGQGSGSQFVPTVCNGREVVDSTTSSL

[12] = Drug level in Sprague-Dawley rat cerebrospinal fluid at 1 mg/kg, ip after 4 hrs; type: ADME, organism-based; details: read-out: Drug uptake; outline: as §1
[13] = molecular target: T1, Metabotropic glutamate receptor 2; assay: Agonist activity at wild type human recombinant mGlu2 receptor expressed in AV12 cells assessed as stimulation of Ca2+ mobilization after 1 hr by FLIPR assay; type: functional, cell-based
[14] = Tmax in Sprague-Dawley rat at 1 mg/kg, ip; type: ADME, organism-based; details: in vivo; outline: as §4
[15] = Plasma concentration in Sprague-Dawley rat at 3 mg/kg, ip after 1 hr; type: ADME, organism-based; outline: as §5
Rattus norvegicus [16] = assay: Toxicity in Sprague-Dawley rat assessed as impairment of neuromuscular coordination at 3 mg/kg, ip after 1 to 3 hrs by rotarod test; type: organism-based; details: in vivo
Rattus norvegicus [17] = organism: Rattus norvegicus; assay: Toxicity in Sprague-Dawley rat assessed as impairment of neuromuscular coordination at 300 nM of cerebrospinal fluid concentration by rotarod test; type: organism-based; details: in vivo, 0.3 µM
[18] = Tmax in Sprague-Dawley rat at 10 mg/kg, ip; type: ADME, organism-based; details: in vivo; outline: as §4
[19] = Drug level in Sprague-Dawley rat cerebrospinal fluid at 3 mg/kg, ip after 4 hrs; type: ADME, organism-based; details: read-out: Drug uptake; outline: as §1
[20] = AUC (0 to 24 hrs) in Sprague-Dawley rat at 10 mg/kg, ip; type: ADME, organism-based; design: dose 10 mg/kg, time < 24 hr, route intraperitoneal; details: in vivo; outline: as §3
[21] = Clearance in Sprague-Dawley rat at 1 mg/kg, iv; type: ADME, organism-based; details: in vivo; outline: as §3
[22] = molecular target: Metabotropic glutamate receptor 3 (Homo sapiens, UniProt Q14832, Q306L); assay: Agonist activity at human recombinant mGlu3 receptor Q306L mutant expressed in AV12 cells assessed as stimulation of Ca2+ mobilization after 1 hr by FLIPR assay; type: functional, cell-based
Chain of Metabotropic glutamate receptor 3 (Homo sapiens, UniProt Q14832, Q306L) (Q14832 23-879 Q306L limits assumed): as the sequence (Q14832 23-879 D279E limits assumed) above, with E257D, Q284L counted along it

[23] = Half life in Sprague-Dawley rat at 3 mg/kg, ip; type: ADME, organism-based; details: in vivo; outline: as §3
[24] = Cmax in Sprague-Dawley rat at 3 mg/kg, ip; type: ADME, organism-based; design: dose 3 mg/kg, route intraperitoneal; details: in vivo; outline: as §3
[25] = Metabolic stability of the compound in dog hepatocytes assessed as loss of compound at 2 uM; type: ADME, cell-based, Canis lupus familiaris, Hepatocyte; details: read-out: Drug degradation
Outline: (§6)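 Hepatocytes from mouse, rat, dog and human; compound tested at 2 µM; percent loss of parent compound measured.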

[26] = Bioavailability in Sprague-Dawley rat at 10 mg/kg, ip; type: ADME, organism-based; details: in vivo; outline: as §3
[27] = Plasma concentration in Sprague-Dawley rat at 1 mg/kg, ip after 1 hr; type: ADME, organism-based; outline: as §5
[28] = Plasma concentration in Sprague-Dawley rat at 10 mg/kg, ip after 4 hrs; type: ADME, organism-based; outline: as §5
[29] = AUC (0 to 24 hrs) in Sprague-Dawley rat at 5 mg/kg, po; type: ADME, organism-based; design: time < 24 hr, dose 5 mg/kg, route oral; details: in vivo; outline: as §3
[30] = Drug level in Sprague-Dawley rat cerebrospinal fluid at 3 mg/kg, ip after 1 hr; type: ADME, organism-based; details: read-out: Drug uptake; outline: as §1
[31] = molecular target: Metabotropic glutamate receptor 2 (Homo sapiens, UniProt Q14416, E273D/L300Q); assay: Agonist activity at human recombinant mGlu2 receptor E273D and L300Q mutant expressed in AV12 cells assessed as stimulation of Ca2+ mobilization after 1 hr by FLIPR assay; type: functional, cell-based
[32] = Metabolic stability of the compound in human hepatocytes assessed as loss of compound at 2 uM; type: ADME, cell-based, Hepatocyte; details: read-out: Drug degradation; outline: as §6
[33] = molecular target: Metabotropic glutamate receptor 4 (Homo sapiens, UniProt Q14833); assay: Agonist activity at human recombinant mGlu4 receptor expressed in AV12 cells assessed as stimulation of Ca2+ mobilization after 1 hr by FLIPR assay; type: functional, cell-based
Chain of Metabotropic glutamate receptor 4 (Q14833 whole entry): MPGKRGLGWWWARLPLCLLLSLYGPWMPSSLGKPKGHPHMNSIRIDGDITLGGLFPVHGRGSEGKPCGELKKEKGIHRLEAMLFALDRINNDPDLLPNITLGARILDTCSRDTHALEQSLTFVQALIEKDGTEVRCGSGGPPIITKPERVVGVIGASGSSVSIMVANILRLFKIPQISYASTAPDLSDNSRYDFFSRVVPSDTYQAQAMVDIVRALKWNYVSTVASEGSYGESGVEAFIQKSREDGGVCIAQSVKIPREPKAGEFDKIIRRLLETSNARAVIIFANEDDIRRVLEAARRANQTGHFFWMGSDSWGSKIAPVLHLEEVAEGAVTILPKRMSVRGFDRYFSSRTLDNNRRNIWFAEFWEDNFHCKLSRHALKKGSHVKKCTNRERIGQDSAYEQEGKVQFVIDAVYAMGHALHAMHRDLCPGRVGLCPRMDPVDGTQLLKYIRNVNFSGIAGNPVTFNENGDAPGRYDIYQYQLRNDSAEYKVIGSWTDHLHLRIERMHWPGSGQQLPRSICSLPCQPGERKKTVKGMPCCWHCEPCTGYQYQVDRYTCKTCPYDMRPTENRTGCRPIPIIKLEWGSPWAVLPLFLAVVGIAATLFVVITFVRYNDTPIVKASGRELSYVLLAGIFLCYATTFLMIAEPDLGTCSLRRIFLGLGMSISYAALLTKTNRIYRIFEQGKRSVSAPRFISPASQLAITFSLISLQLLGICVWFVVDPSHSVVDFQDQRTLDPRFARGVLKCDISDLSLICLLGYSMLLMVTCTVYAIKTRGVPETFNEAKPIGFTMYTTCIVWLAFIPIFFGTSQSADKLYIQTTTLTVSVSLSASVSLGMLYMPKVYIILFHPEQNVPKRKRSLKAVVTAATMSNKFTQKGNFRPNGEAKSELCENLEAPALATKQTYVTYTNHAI

[34] = molecular target: Metabotropic glutamate receptor 8 (Homo sapiens, UniProt O00222); assay: Agonist activity at human recombinant mGlu8 receptor expressed in AV12 cells assessed as inhibition of forskolin-stimulated cAMP production after 1 hr by fluorescence assay; type: functional, cell-based
[35] = Plasma concentration in Sprague-Dawley rat at 3 mg/kg, ip after 0.5 hrs; type: ADME, organism-based; outline: as §5
CYP2D6 = CYP2D6 (Homo sapiens, UniProt P10635); assay: Inhibition of human CYP2D6 at 10 uM; type: ADME; outline: as §2
Chain of CYP2D6 (P10635 whole entry): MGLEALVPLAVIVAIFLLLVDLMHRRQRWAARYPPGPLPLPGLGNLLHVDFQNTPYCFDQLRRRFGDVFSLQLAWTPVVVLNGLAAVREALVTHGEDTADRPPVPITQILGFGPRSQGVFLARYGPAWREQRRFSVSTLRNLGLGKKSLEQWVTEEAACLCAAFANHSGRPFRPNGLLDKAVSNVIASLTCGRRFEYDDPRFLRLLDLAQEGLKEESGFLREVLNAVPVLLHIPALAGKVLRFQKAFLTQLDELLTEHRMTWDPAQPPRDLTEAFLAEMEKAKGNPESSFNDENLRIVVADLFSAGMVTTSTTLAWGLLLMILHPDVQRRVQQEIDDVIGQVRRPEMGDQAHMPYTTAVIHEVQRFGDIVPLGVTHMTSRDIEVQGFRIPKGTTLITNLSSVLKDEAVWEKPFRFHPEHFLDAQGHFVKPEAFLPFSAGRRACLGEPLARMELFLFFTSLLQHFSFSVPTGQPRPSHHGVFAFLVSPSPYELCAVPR

Chain of CYP3A4 (P08684 whole entry, canonical isoform): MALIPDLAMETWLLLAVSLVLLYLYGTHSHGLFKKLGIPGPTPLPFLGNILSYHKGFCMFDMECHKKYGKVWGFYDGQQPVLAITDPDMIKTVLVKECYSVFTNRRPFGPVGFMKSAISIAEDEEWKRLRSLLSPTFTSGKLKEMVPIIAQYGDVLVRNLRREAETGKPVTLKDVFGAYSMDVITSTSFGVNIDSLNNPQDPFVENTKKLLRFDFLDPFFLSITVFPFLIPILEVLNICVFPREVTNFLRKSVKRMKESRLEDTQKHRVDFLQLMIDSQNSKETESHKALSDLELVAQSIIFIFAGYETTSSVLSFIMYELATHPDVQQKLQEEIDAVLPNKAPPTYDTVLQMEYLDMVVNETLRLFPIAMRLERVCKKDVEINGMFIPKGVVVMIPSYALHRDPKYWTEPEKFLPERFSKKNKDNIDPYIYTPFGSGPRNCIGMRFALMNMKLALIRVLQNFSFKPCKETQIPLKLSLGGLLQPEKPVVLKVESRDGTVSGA

concentration at 1 h [1]: 39.9 nM
inhibition at 10 µM (CYP3A4): < 10%
EC50 [2]: 22.1 nM
half-life [3]: 5.2 h
concentration at 1 h [4]: 272 nM
AUC(0-t) at 24 h [5]: 6.01 µM·h
Vd [6]: 1.01 L/kg
IC50 [7]: > 12500 nM
concentration at 4 h [8]: 700 nM
concentration at 0.5 h [9]: 97.3 nM
EC50 [10]: 2180 nM
EC50 [11]: 5.6 nM
concentration at 4 h [12]: 9.7 nM
EC50 [13]: 20.1 nM
Tmax [14]: 0.4 h
concentration at 1 h [15]: 4980 nM
Tmax [18]: 0.5 h
concentration at 4 h [19]: 27.5 nM
AUC(0-t) at 24 h [20]: 43.1 µM·h
clearance [21]: 12.3 mL/min/kg
EC50 [22]: 2830 nM
half-life [23]: 3.2 h
Cmax [24]: 8050 nM
metabolised at 2 µM [25]: < 10%
bioavailability [26]: 88%
concentration at 1 h [27]: 3010 nM
concentration at 4 h [28]: 3020 nM
AUC(0-t) at 24 h [29]: 1.01 µM·h
concentration at 1 h [30]: 86.4 nM
EC50 [31]: 48.2 nM
metabolised at 2 µM [32]: < 10%
EC50 [33]: > 25000 nM
EC50 [34]: 10100 nM
concentration at 0.5 h [35]: 10100 nM
inhibition at 10 µM (CYP2D6): < 10%
SMILES: N[C@@]1(C(=O)O)C[C@@H](Sc2nc[nH]n2)[C@H]2[C@H](C(=O)O)[C@H]21
Activity (Rattus norvegicus [16]): Non-toxic
Activity (Rattus norvegicus [17]): Toxic
